Assay [1] has as its target D(2) dopamine receptor (Rattus norvegicus) (UniProt P61169). In words: Percent intrinsic activity was determined by measuring the formation of cAMP on Dopamine receptor D2 in vitro in rat intermediate lobe. The assay is classed as functional.
Assay [2] has as its target T1, D(2) dopamine receptor (Rattus norvegicus, UniProt P61169). In words: Formation of cAMP on Dopamine receptor D2 in vitro in rat intermediate lobe. The assay is classed as functional.
Assay [3] addresses T1, D(2) dopamine receptor. In words: Binding affinity was determined by measuring the ability to displace [125I]N-(p-aminophenethyl)-spiroperidol from Dopamine receptor D2 in rat caudate (in vitro). The gist of the method: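 Homogenized rat caudate was the tissue, and [¹²⁵I]-N-(p-aminophenethyl)spiroperidol was the radioligand displaced. Values are means with the SEM range.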

Another assay addresses D(1A) dopamine receptor (Rattus norvegicus, UniProt P18901). In words: Binding affinity was determined by measuring the ability to displace [125I]SCH-23982 from Dopamine receptor D1 in rat caudate (in vitro). The method in brief:
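Homogenized rat caudate was used as the tissue source. [¹²⁵I]SCH23982 was the displaced radioligand, and affinity was expressed as Ki. Values are means with the SEM range.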

Where “and” joins values, the source holds several entries; their conditions need not be identical. Equal values may be shown once.

The values below come from ChEMBL document CHEMBL1125128, “(1R,3S)-1-(aminomethyl)-3,4-dihydro-5,6-dihydroxy-3-phenyl-1H-2-benzopyran: a potent and selective D1 agonist” (J Med Chem, 1990).

T1 sequence (P61169 whole entry): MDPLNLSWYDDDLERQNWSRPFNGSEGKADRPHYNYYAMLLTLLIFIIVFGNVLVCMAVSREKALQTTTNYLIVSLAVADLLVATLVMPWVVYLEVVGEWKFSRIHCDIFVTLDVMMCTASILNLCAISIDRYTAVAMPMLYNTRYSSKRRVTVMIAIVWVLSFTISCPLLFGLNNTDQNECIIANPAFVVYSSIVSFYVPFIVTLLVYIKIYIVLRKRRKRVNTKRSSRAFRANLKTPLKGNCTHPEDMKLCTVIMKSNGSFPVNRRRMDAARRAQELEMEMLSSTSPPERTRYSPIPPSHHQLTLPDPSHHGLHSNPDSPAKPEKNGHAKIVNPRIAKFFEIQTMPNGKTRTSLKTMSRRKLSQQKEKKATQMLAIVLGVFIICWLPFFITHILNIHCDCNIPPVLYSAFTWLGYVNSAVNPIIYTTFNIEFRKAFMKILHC
Chain of D(2) dopamine receptor (Rattus norvegicus) (P61169 whole entry): as above
Chain of D(1A) dopamine receptor (P18901 whole entry): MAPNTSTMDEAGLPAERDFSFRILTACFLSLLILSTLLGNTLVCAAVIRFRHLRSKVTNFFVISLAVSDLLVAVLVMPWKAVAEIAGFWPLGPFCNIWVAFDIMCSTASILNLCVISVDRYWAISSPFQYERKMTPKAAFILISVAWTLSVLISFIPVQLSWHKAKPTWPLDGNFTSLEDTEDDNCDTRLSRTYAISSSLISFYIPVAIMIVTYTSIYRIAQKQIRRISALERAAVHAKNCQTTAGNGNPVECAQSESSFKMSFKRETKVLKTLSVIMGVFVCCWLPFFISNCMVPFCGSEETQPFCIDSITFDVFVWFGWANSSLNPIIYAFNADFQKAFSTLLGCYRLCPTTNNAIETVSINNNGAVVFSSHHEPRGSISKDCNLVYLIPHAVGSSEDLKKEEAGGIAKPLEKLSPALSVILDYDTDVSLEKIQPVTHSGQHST

As for `NCC1OCCc2c1ccc(O)c2O` (stereo not given) [listing 1 of 3 here], the IA in assay [1] was 96%.

As for `NC[C@@H]1O[C@H](c2ccccc2)Cc2c1ccc(O)c2O` (stereo in doubt; form 2) [listing 1 of 2 here], the IA in assay [1] is 98% and 101%.

As for `NC[C@H]1O[C@@H](c2ccccc2)Cc2c1ccc(O)c2O`, the EC50 on D(2) dopamine receptor [2] is above 10000 nM. Besides, the Ki on D(2) dopamine receptor [3] is above 10000 nM.

On to `NCC1OCCc2c1ccc(O)c2O` (stereo not given) [listing 2 of 3 here], for which the Ki stood at 1030 nM at D(1A) dopamine receptor and 4610 nM on D(2) dopamine receptor [3]. Also, the EC50 on D(2) dopamine receptor [2] was determined as 2850 nM.

In the case of `NC[C@@H]1O[C@H](c2ccccc2)Cc2c1ccc(O)c2O` (stereo in doubt; form 2) [listing 2 of 2 here], the EC50 at D(2) dopamine receptor [2] was 10200 nM and 3910 nM. For the same compound, the Ki at D(2) dopamine receptor [3] is 807 nM and 776 nM.

`NCC1OCCc2c1ccc(O)c2O` (stereo not given) [listing 3 of 3 here]: the Ki on D(1A) dopamine receptor was 1030 nM; at D(2) dopamine receptor [3] it was 4610 nM. This compound gave an EC50 at D(2) dopamine receptor [2] of 2850 nM.

`NC[C@@H]1O[C@H](c2ccccc2)Cc2c1ccc(O)c2O` (stereo in doubt; form 1) [listing 1 of 2 here]: the EC50 on D(2) dopamine receptor [2] was 3910 nM and 10200 nM. Further, the Ki at D(2) dopamine receptor [3] was 776 nM and 807 nM.

With `NC[C@@H]1O[C@H](c2ccccc2)Cc2c1ccc(O)c2O` (stereo in doubt; form 1) [listing 2 of 2 here], the IA in assay [1] is 101% and 98%.
